{"source": "ChEMBL document CHEMBL4270603", "about": "“Computer-aided drug discovery: Novel 3,9-disubstituted eudistomin U derivatives as potent antibacterial agents” (Eur J Med Chem, 2018)", "format_in_all_cases": "functional", "key": {"Staphylococcus aureus [1]": {"test_system": "Staphylococcus aureus", "test": "Antibacterial activity against Staphylococcus aureus CGMCC 1.8721 measured after 12 to 14 hrs", "method_in_brief": "(§1)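 Twofold (double) dilution method for in vitro antibacterial activity, with fosfomycin sodium, ciprofloxacin and propineb as positive controls.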"}, "Ralstonia solanacearum": {"test_system": "Ralstonia solanacearum", "test": "Antibacterial activity against Ralstonia solanacearum CGMCC 1.12711 measured after 12 to 14 hrs", "method_in_brief": "(§2)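 In vitro double dilution method, run alongside fosfomycin sodium, ciprofloxacin and propineb as positive controls.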"}, "Staphylococcus aureus [2]": {"test_system": "Staphylococcus aureus", "test": "Antibacterial activity against methicillin-resistant Staphylococcus aureus ATCC 43300 measured after 12 to 14 hrs", "method_in_brief": "as §2"}, "Bacillus cereus [3]": {"test_system": "Bacillus cereus", "test": "Antibacterial activity against Bacillus cereus CGMCC 1.1846 measured after 12 to 14 hrs", "method_in_brief": "as §1"}, "Staphylococcus aureus [4]": {"test_system": "Staphylococcus aureus", "test": "Potency index, ratio of ciprofloxacin MIC to test compound MIC for methicillin-resistant Staphylococcus aureus ATCC 43300"}, "Bacillus cereus [5]": {"test_system": "Bacillus cereus", "test": "Potency index, ratio of ciprofloxacin MIC to test compound MIC for Bacillus cereus CGMCC 1.1846"}}}
{"smiles": "Cc1ccc(Cn2c3ccccc3c3cc(CO)nc(-c4c[nH]c5ccccc45)c32)cc1", "values": [{"measurement": "MIC", "setting": "Staphylococcus aureus [1]", "result": 25, "unit": "µM"}, {"measurement": "MIC", "setting": "Ralstonia solanacearum", "result": 12.5, "unit": "µM"}, {"measurement": "MIC", "setting": "Staphylococcus aureus [2]", "result": 25, "unit": "µM"}, {"measurement": "MIC", "setting": "Bacillus cereus [3]", "result": 25, "unit": "µM"}]}
{"smiles": "OCc1cc2c3ccccc3n(Cc3ccc(F)cc3)c2c(-c2c[nH]c3ccccc23)n1", "values": [{"measurement": "MIC", "setting": "Staphylococcus aureus [1]", "result": 6.25, "unit": "µM"}, {"measurement": "MIC", "setting": "Ralstonia solanacearum", "result": 6.25, "unit": "µM"}, {"measurement": "MIC", "setting": "Staphylococcus aureus [2]", "result": 3.12, "unit": "µM"}, {"measurement": "Ratio", "setting": "Staphylococcus aureus [4]", "result": 4}, {"measurement": "MIC", "setting": "Bacillus cereus [3]", "result": 3.12, "unit": "µM"}, {"measurement": "Ratio", "setting": "Bacillus cereus [5]", "result": 2}]}
{"smiles": "OCc1cc2c3ccccc3n(Cc3cccc(Cl)c3)c2c(-c2c[nH]c3ccccc23)n1", "values": [{"measurement": "MIC", "setting": "Staphylococcus aureus [1]", "result": 25, "unit": "µM"}, {"measurement": "MIC", "setting": "Ralstonia solanacearum", "result": 50, "unit": "µM"}, {"measurement": "MIC", "setting": "Staphylococcus aureus [2]", "result": "> 100", "unit": "µM"}, {"measurement": "MIC", "setting": "Bacillus cereus [3]", "result": 25, "unit": "µM"}]}
{"smiles": "Cc1cccc(Cn2c3ccccc3c3cc(CO)nc(-c4c[nH]c5ccccc45)c32)c1", "values": [{"measurement": "MIC", "setting": "Staphylococcus aureus [1]", "result": 3.12, "unit": "µM"}, {"measurement": "MIC", "setting": "Ralstonia solanacearum", "result": 3.12, "unit": "µM"}, {"measurement": "MIC", "setting": "Staphylococcus aureus [2]", "result": 100, "unit": "µM"}, {"measurement": "MIC", "setting": "Bacillus cereus [3]", "result": 3.12, "unit": "µM"}, {"measurement": "Ratio", "setting": "Bacillus cereus [5]", "result": 2}]}
{"smiles": "COC(=O)c1cc2c([nH]c3ccccc32)c(-c2cn(C(C)=O)c3ccccc23)n1", "values": [{"measurement": "MIC", "setting": "Staphylococcus aureus [1]", "result": "> 100", "unit": "µM"}, {"measurement": "MIC", "setting": "Ralstonia solanacearum", "result": "> 100", "unit": "µM"}, {"measurement": "MIC", "setting": "Staphylococcus aureus [2]", "result": "> 100", "unit": "µM"}, {"measurement": "MIC", "setting": "Bacillus cereus [3]", "result": "> 100", "unit": "µM"}]}
{"smiles": "OCc1cc2c3ccccc3n(Cc3cccc(Br)c3)c2c(-c2c[nH]c3ccccc23)n1", "values": [{"measurement": "MIC", "setting": "Staphylococcus aureus [1]", "result": 25, "unit": "µM"}, {"measurement": "MIC", "setting": "Ralstonia solanacearum", "result": 25, "unit": "µM"}, {"measurement": "MIC", "setting": "Staphylococcus aureus [2]", "result": "> 100", "unit": "µM"}, {"measurement": "MIC", "setting": "Bacillus cereus [3]", "result": 25, "unit": "µM"}]}
{"smiles": "OCc1cc2c3ccccc3n(Cc3cccc(F)c3)c2c(-c2c[nH]c3ccccc23)n1", "values": [{"measurement": "MIC", "setting": "Staphylococcus aureus [1]", "result": 25, "unit": "µM"}, {"measurement": "MIC", "setting": "Ralstonia solanacearum", "result": 50, "unit": "µM"}, {"measurement": "MIC", "setting": "Staphylococcus aureus [2]", "result": "> 100", "unit": "µM"}, {"measurement": "MIC", "setting": "Bacillus cereus [3]", "result": 50, "unit": "µM"}]}
{"smiles": "OCc1cc2c3ccccc3n(Cc3ccccc3Cl)c2c(-c2c[nH]c3ccccc23)n1", "values": [{"measurement": "MIC", "setting": "Staphylococcus aureus [1]", "result": 25, "unit": "µM"}, {"measurement": "MIC", "setting": "Ralstonia solanacearum", "result": 25, "unit": "µM"}, {"measurement": "MIC", "setting": "Staphylococcus aureus [2]", "result": "> 100", "unit": "µM"}, {"measurement": "MIC", "setting": "Bacillus cereus [3]", "result": 50, "unit": "µM"}]}
{"smiles": "Cc1ccccc1Cn1c2ccccc2c2cc(CO)nc(-c3c[nH]c4ccccc34)c21", "values": [{"measurement": "MIC", "setting": "Staphylococcus aureus [1]", "result": 25, "unit": "µM"}, {"measurement": "MIC", "setting": "Ralstonia solanacearum", "result": 12.5, "unit": "µM"}, {"measurement": "MIC", "setting": "Staphylococcus aureus [2]", "result": "> 100", "unit": "µM"}, {"measurement": "MIC", "setting": "Bacillus cereus [3]", "result": 50, "unit": "µM"}]}
{"smiles": "OCc1cc2c3ccccc3n(Cc3ccccc3)c2c(-c2c[nH]c3ccccc23)n1", "values": [{"measurement": "MIC", "setting": "Staphylococcus aureus [1]", "result": 12.5, "unit": "µM"}, {"measurement": "MIC", "setting": "Ralstonia solanacearum", "result": 12.5, "unit": "µM"}, {"measurement": "MIC", "setting": "Staphylococcus aureus [2]", "result": 100, "unit": "µM"}, {"measurement": "MIC", "setting": "Bacillus cereus [3]", "result": 12.5, "unit": "µM"}]}
{"smiles": "COC(=O)c1cc2c3ccccc3n(Cc3ccccc3F)c2c(-c2cn(C(C)=O)c3ccccc23)n1", "values": [{"measurement": "MIC", "setting": "Staphylococcus aureus [1]", "result": "> 100", "unit": "µM"}, {"measurement": "MIC", "setting": "Ralstonia solanacearum", "result": "> 100", "unit": "µM"}, {"measurement": "MIC", "setting": "Staphylococcus aureus [2]", "result": "> 100", "unit": "µM"}, {"measurement": "MIC", "setting": "Bacillus cereus [3]", "result": "> 100", "unit": "µM"}]}
{"smiles": "OCc1cc2c3ccccc3n(Cc3ccccc3C(F)(F)F)c2c(-c2c[nH]c3ccccc23)n1", "values": [{"measurement": "MIC", "setting": "Staphylococcus aureus [1]", "result": 50, "unit": "µM"}, {"measurement": "MIC", "setting": "Ralstonia solanacearum", "result": 50, "unit": "µM"}, {"measurement": "MIC", "setting": "Staphylococcus aureus [2]", "result": 100, "unit": "µM"}, {"measurement": "MIC", "setting": "Bacillus cereus [3]", "result": 50, "unit": "µM"}]}
{"smiles": "OCc1cc2c3ccccc3n(Cc3ccccc3Br)c2c(-c2c[nH]c3ccccc23)n1", "values": [{"measurement": "MIC", "setting": "Staphylococcus aureus [1]", "result": 12.5, "unit": "µM"}, {"measurement": "MIC", "setting": "Ralstonia solanacearum", "result": 50, "unit": "µM"}, {"measurement": "MIC", "setting": "Staphylococcus aureus [2]", "result": "> 100", "unit": "µM"}, {"measurement": "MIC", "setting": "Bacillus cereus [3]", "result": 25, "unit": "µM"}]}
{"smiles": "COC(=O)c1cc2c3ccccc3n(Cc3ccc(Cl)cc3)c2c(-c2cn(C(C)=O)c3ccccc23)n1", "values": [{"measurement": "MIC", "setting": "Staphylococcus aureus [1]", "result": "> 100", "unit": "µM"}, {"measurement": "MIC", "setting": "Ralstonia solanacearum", "result": "> 100", "unit": "µM"}, {"measurement": "MIC", "setting": "Staphylococcus aureus [2]", "result": "> 100", "unit": "µM"}, {"measurement": "MIC", "setting": "Bacillus cereus [3]", "result": "> 100", "unit": "µM"}]}
{"smiles": "COC(=O)c1cc2c3ccccc3n(Cc3cccc(C(F)(F)F)c3)c2c(-c2cn(C(C)=O)c3ccccc23)n1", "values": [{"measurement": "MIC", "setting": "Staphylococcus aureus [1]", "result": "> 100", "unit": "µM"}, {"measurement": "MIC", "setting": "Ralstonia solanacearum", "result": "> 100", "unit": "µM"}, {"measurement": "MIC", "setting": "Staphylococcus aureus [2]", "result": "> 100", "unit": "µM"}, {"measurement": "MIC", "setting": "Bacillus cereus [3]", "result": "> 100", "unit": "µM"}]}
{"smiles": "COC(=O)c1cc2c3ccccc3n(Cc3cccc(Br)c3)c2c(-c2cn(C(C)=O)c3ccccc23)n1", "values": [{"measurement": "MIC", "setting": "Staphylococcus aureus [1]", "result": "> 100", "unit": "µM"}, {"measurement": "MIC", "setting": "Ralstonia solanacearum", "result": "> 100", "unit": "µM"}, {"measurement": "MIC", "setting": "Staphylococcus aureus [2]", "result": "> 100", "unit": "µM"}, {"measurement": "MIC", "setting": "Bacillus cereus [3]", "result": "> 100", "unit": "µM"}]}
{"smiles": "OCc1cc2c3ccccc3n(Cc3ccc(C(F)(F)F)cc3)c2c(-c2c[nH]c3ccccc23)n1", "values": [{"measurement": "MIC", "setting": "Staphylococcus aureus [1]", "result": 25, "unit": "µM"}, {"measurement": "MIC", "setting": "Ralstonia solanacearum", "result": 25, "unit": "µM"}, {"measurement": "MIC", "setting": "Staphylococcus aureus [2]", "result": 25, "unit": "µM"}, {"measurement": "MIC", "setting": "Bacillus cereus [3]", "result": 25, "unit": "µM"}]}
